Source: ChEMBL document CHEMBL2203123, “Synthesis and biological evaluation of some hydrazone derivatives as new anticandidal and anticancer agents” (Eur J Med Chem, 2012)
Converted amounts (≈) assume the structure as drawn.

Assays:
[1] = test system: Candida albicans; assay: Antifungal activity against Candida albicans ATCC 10231 after 24 hrs by microdilution susceptibility assay; format: functional; details: ATCC 10231, 24 h
How it was run: (§1)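 Broth microdilution in Mueller Hinton Broth, compounds from DMSO stocks diluted serially; inocula standardized to 10^6 CFU/mL (McFarland 0.5) from overnight MHB cultures. Plates held 37 °C for 24 h; MIC taken as first well without turbidity, aided by 1% tetrazolium violet added for 3 h at 37 °C. Ketoconazole reference.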

[2] = test system: Candida parapsilosis; assay: Antifungal activity against Candida parapsilosis NRRL Y-12696 after 24 hrs by microdilution susceptibility assay; format: functional; details: Lodderomyces parapsilosis, NRRL Y-12696, 24 h; how it was run: as §1
[3] = test system: Salmonella typhimurium; assay: Genotoxicity against Salmonella typhimurium TA1535/pSK1002 assessed as growth factor ratio at 0.63 mg/ml by umuC assay in absence of S9 fraction; format: toxicity, organism-based; details: salmonella enterica subsp. enterica serovar typhimurium
How it was run: (§2)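 umuC Easy CS: TA1535/pSK1002 grown overnight in ampicillin TG medium at 37 °C, then exposed 2 h at 37 °C to compounds at 5, 2.5, 1.25, 0.63 mg/mL with or without S9. Diluted into fresh medium for 2 h growth (OD600), then β-galactosidase with ONPG 30 min at 28 °C, OD420. Positive controls 2-aminoanthracene (+S9), […] (−S9).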

[4] = test system: Salmonella typhimurium; assay: Genotoxicity against Salmonella typhimurium TA1535/pSK1002 assessed as induction ratio at 2.5 mg/ml by umuC assay in presence of S9 fraction; format: toxicity, organism-based; details: salmonella enterica subsp. enterica serovar typhimurium; how it was run: as §2
[5] = test system: Salmonella typhimurium; assay: Genotoxicity against Salmonella typhimurium TA98 assessed as fold increase in revertants at 5 mg/ml after 90 mins by Ames MPF test in absence of S9 fraction relative to baseline; format: toxicity, organism-based; details: salmonella enterica subsp. enterica serovar typhimurium, 1.5 h
How it was run: (§3)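 Ames MPF fluctuation test, TA98 and TA100: overnight cultures reincubated 90 min, then exposed 90 min at 37 °C to compounds at 0.156-5 mg/mL (in DMSO) with or without 4.5% v/v S9; indicator medium added, 48 wells per sample scored yellow after 48 h, triplicate. Fold over baseline = mean positive wells / (mean of DMSO control + 1 SD).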

[6] = test system: Salmonella typhimurium; assay: Genotoxicity against Salmonella typhimurium TA98 assessed as fold increase in revertants at 0.625 mg/ml after 90 mins by Ames MPF test in absence of S9 fraction relative to baseline; format: toxicity, organism-based; details: salmonella enterica subsp. enterica serovar typhimurium, 1.5 h; how it was run: as §3
[7] = test system: Candida albicans; assay: Antifungal activity against Candida albicans ATCC 90028 after 24 hrs by microdilution susceptibility assay; format: functional; details: ATCC 90028, 24 h; how it was run: as §1
[8] = test system: Salmonella typhimurium; assay: Genotoxicity against Salmonella typhimurium TA100 assessed as fold increase in revertants at 5 mg/ml after 90 mins by Ames MPF test in absence of S9 fraction relative to baseline; format: toxicity, organism-based; details: salmonella enterica subsp. enterica serovar typhimurium, 1.5 h; how it was run: as §3
[9] = test system: Nakaseomyces glabratus; assay: Antifungal activity against Candida glabrata Anadolu University clinical isolate after 24 hrs by microdilution susceptibility assay; format: functional; how it was run: as §1
[10] = test system: Salmonella typhimurium; assay: Genotoxicity against Salmonella typhimurium TA98 assessed as fold increase in revertants at 2.5 mg/ml after 90 mins by Ames MPF test in presence of S9 fraction relative to baseline; format: toxicity, organism-based; details: salmonella enterica subsp. enterica serovar typhimurium, s9, 1.5 h; how it was run: as §3
[11] = test system: Salmonella typhimurium; assay: Genotoxicity against Salmonella typhimurium TA100 assessed as fold increase in revertants at 0.3125 mg/ml after 90 mins by Ames MPF test in presence of S9 fraction relative to baseline; format: toxicity, organism-based; details: salmonella enterica subsp. enterica serovar typhimurium, s9, 1.5 h; how it was run: as §3
[12] = test system: A549; assay: Cytotoxicity against human A549 cells after 24 hrs by XTT assay; format: functional, cell-based; details: A549, 24 h
How it was run: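 A549 cells in RPMI 1640 with 10% fetal calf serum, penicillin/streptomycin, 37 °C, 5% CO2; 20,000 cells/well seeded, after 24 h exposed to compounds at 0.00316 µM-10 mM for 24 h. XTT mitochondrial activity read at 480 nm (reference 680 nm) after 3 h; % inhibition per concentration, IC50 by non-linear regression.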

[13] = test system: Salmonella typhimurium; assay: Genotoxicity against Salmonella typhimurium TA100 assessed as fold increase in revertants at 2.5 mg/ml after 90 mins by Ames MPF test in presence of S9 fraction relative to baseline; format: toxicity, organism-based; details: salmonella enterica subsp. enterica serovar typhimurium, s9, 1.5 h; how it was run: as §3
[14] = test system: Salmonella typhimurium; assay: Genotoxicity against Salmonella typhimurium TA100 assessed as fold increase in revertants at 0.156 mg/ml after 90 mins by Ames MPF test in presence of S9 fraction relative to baseline; format: toxicity, organism-based; details: salmonella enterica subsp. enterica serovar typhimurium, s9, 1.5 h; how it was run: as §3
[15] = test system: Salmonella typhimurium; assay: Genotoxicity against Salmonella typhimurium TA1535/pSK1002 assessed as growth factor ratio at 1.25 mg/ml by umuC assay in presence of S9 fraction; format: toxicity, organism-based; details: salmonella enterica subsp. enterica serovar typhimurium; how it was run: as §2
[16] = Genotoxicity against Salmonella typhimurium TA1535/pSK1002 assessed as induction ratio at 1.25 mg/ml by umuC assay in absence of S9 fraction; format: toxicity, organism-based; details: salmonella enterica subsp. enterica serovar typhimurium, Salmonella typhimurium TA1535/pSK1002 without S9 fraction; how it was run: as §2
[17] = test system: Salmonella typhimurium; assay: Genotoxicity against Salmonella typhimurium TA98 assessed as fold increase in revertants at 1.25 mg/ml after 90 mins by Ames MPF test in presence of S9 fraction relative to baseline; format: toxicity, organism-based; details: salmonella enterica subsp. enterica serovar typhimurium, s9, 1.5 h; how it was run: as §3
[18] = test system: Salmonella typhimurium; assay: Genotoxicity against Salmonella typhimurium TA100 assessed as fold increase in revertants at 2.5 mg/ml after 90 mins by Ames MPF test in absence of S9 fraction relative to baseline; format: toxicity, organism-based; details: salmonella enterica subsp. enterica serovar typhimurium, 1.5 h; how it was run: as §3
[19] = test system: Salmonella typhimurium; assay: Genotoxicity against Salmonella typhimurium TA1535/pSK1002 assessed as growth factor ratio at 5 mg/ml by umuC assay in absence of S9 fraction; format: toxicity, organism-based; details: salmonella enterica subsp. enterica serovar typhimurium; how it was run: as §2
[20] = test system: Salmonella typhimurium; assay: Genotoxicity against Salmonella typhimurium TA100 assessed as fold increase in revertants at 0.3125 mg/ml after 90 mins by Ames MPF test in absence of S9 fraction relative to baseline; format: toxicity, organism-based; details: salmonella enterica subsp. enterica serovar typhimurium, 1.5 h; how it was run: as §3
[21] = test system: Salmonella typhimurium; assay: Genotoxicity against Salmonella typhimurium TA100 assessed as fold increase in revertants at 0.625 mg/ml after 90 mins by Ames MPF test in absence of S9 fraction relative to baseline; format: toxicity, organism-based; details: salmonella enterica subsp. enterica serovar typhimurium, 1.5 h; how it was run: as §3
[22] = Genotoxicity against Salmonella typhimurium TA1535/pSK1002 assessed as induction ratio at 1.25 mg/ml by umuC assay in presence of S9 fraction; format: toxicity, organism-based; details: salmonella enterica subsp. enterica serovar typhimurium, Salmonella typhimurium TA1535/pSK1002 with S9 fraction; how it was run: as §2
[23] = test system: Salmonella typhimurium; assay: Genotoxicity against Salmonella typhimurium TA98 assessed as fold increase in revertants at 0.3125 mg/ml after 90 mins by Ames MPF test in presence of S9 fraction relative to baseline; format: toxicity, organism-based; details: salmonella enterica subsp. enterica serovar typhimurium, s9, 1.5 h; how it was run: as §3
[24] = Genotoxicity against Salmonella typhimurium TA1535/pSK1002 assessed as induction ratio at 5 mg/ml by umuC assay in absence of S9 fraction; format: toxicity, organism-based; details: salmonella enterica subsp. enterica serovar typhimurium, Salmonella typhimurium TA1535/pSK1002 without S9 fraction; how it was run: as §2
[25] = test system: Salmonella typhimurium; assay: Genotoxicity against Salmonella typhimurium TA1535/pSK1002 assessed as growth factor ratio at 2.5 mg/ml by umuC assay in absence of S9 fraction; format: toxicity, organism-based; details: salmonella enterica subsp. enterica serovar typhimurium; how it was run: as §2
[26] = test system: Salmonella typhimurium; assay: Genotoxicity against Salmonella typhimurium TA98 assessed as fold increase in revertants at 5 mg/ml after 90 mins by Ames MPF test in presence of S9 fraction relative to baseline; format: toxicity, organism-based; details: salmonella enterica subsp. enterica serovar typhimurium, s9, 1.5 h; how it was run: as §3
[27] = test system: Salmonella typhimurium; assay: Genotoxicity against Salmonella typhimurium TA100 assessed as fold increase in revertants at 1.25 mg/ml after 90 mins by Ames MPF test in absence of S9 fraction relative to baseline; format: toxicity, organism-based; details: salmonella enterica subsp. enterica serovar typhimurium, 1.5 h; how it was run: as §3

| Compound | MIC [1] [µg/mL] | MIC [2] [µg/mL] | Ratio [3] | Ratio [4] | fold change (FC) [5] | fold change (FC) [6] | MIC [7] [µg/mL] | fold change (FC) [8] | MIC [9] [µg/mL] | fold change (FC) [10] | fold change (FC) [11] | IC50 [12] [mM] | fold change (FC) [13] | fold change (FC) [14] | Ratio [15] | fold induction at 1.25 mg/ml [16] | fold change (FC) [17] | fold change (FC) [18] | Ratio [19] | fold change (FC) [20] | also measured |
| --- | --- | --- | --- | --- | --- | --- | --- | --- | --- | --- | --- | --- | --- | --- | --- | --- | --- | --- | --- | --- | --- |
| COc1ccc(/C=N/NC(=O)CSc2nnnn2C)cc1 | 500 (≈ 1630 µM) | 250 (≈ 816 µM) | 1.028 | 0.681 | 0.33 | 0.65 | 500 (≈ 1630 µM) | 0.5 | 125 (≈ 408 µM) | 0.53 | 0.77 | > 10 | 0.62 | 0.46 | 1.294 | 1.12 | 0.53 | 0.6 | 1.99 | 0.4 | fold change (FC) [21]: 0.3; fold induction at 1.25 mg/ml [22]: 0.769; fold change (FC) [23]: 0.84; fold induction at 5 mg/ml [24]: 0.763; Ratio [25]: 1.166; fold change (FC) [26]: 0.84; fold change (FC) [27]: 0.2 |
| Cn1nnnc1SCC(=O)N/N=C/c1ccccc1F | 250 (≈ 849 µM) | 1000 (≈ 3400 µM) | 1.045 | 0.352 | 1.59 | 0.64 | 500 (≈ 1700 µM) | 0.17 | 250 (≈ 849 µM) | 1.57 | 0.51 | 9 | 0.95 | 0.66 | 1.163 | 1.02 | 1.28 | 0.17 | 3.877 | 0.06 | fold change (FC) [21]: 0.23; fold induction at 1.25 mg/ml [22]: 0.548; fold change (FC) [23]: 0.71; fold induction at 5 mg/ml [24]: 0.321; Ratio [25]: 1.559; fold change (FC) [26]: 1.14; fold change (FC) [27]: 0.29 |
